# The source made the active and inactive calls.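 How the source made its calls: active means fitted curve climbs past 10% caspase activation, relative to the positive control, at or below the top valid tested dose; inactive means the rest, including activity in the opposite direction.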
# Tested on: not listed separately
# Experiment: apoptosis induction in unprimed parental MEFs – cell-based, wild-type MEF, luminescence, dry powder, set 4, counter-screen for A1 inhibitor project, dose response (AID 504353)
# Details: wild-type MEF caspase-3/7 activation, CaspaseGlo luminescence, 3 h; at 35 µM (top of the series)
# Outline: (§1)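 Timing: 3 h compound exposure at 37 °C, 5% CO2 / Test system: wild-type MEFs, not A1-dependent / Input: 2500 cells/well / Detection: CaspaseGlo luminescence after 1 h reagent incubation, room temperature / Read-out: caspase activation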
row,SMILES,caspase activation
1,C/C(=N\Nc1nc(N2CCCCC2)nc(N2CCCCC2)n1)c1ccc(F)cc1,0.729% (inactive)
2,CCn1c(=O)c([N+](=O)[O-])c(Sc2ccc(C)cc2)c2ccccc21,0.55% (inactive)
3,COCCn1c(=O)c(Sc2ccc(C)cc2)c(Sc2ccc(C)cc2)c2ccccc21,0.618% (inactive)
4,O=c1[nH]c2ccccc2c(Cl)c1[N+](=O)[O-],-2.56% (inactive)
5,Cc1ccc(Sc2c(Sc3ccc(C)cc3)c3ccccc3n(C)c2=O)cc1,-0.533% (inactive)
6,COc1ccc(CCNc2nc(N3CCOCC3)nc(N3CCOCC3)n2)cc1OC,0.427% (inactive)
7,O=C(COc1ccc(Cl)cc1Cl)NNc1nc(N2CCOCC2)nc(N2CCOCC2)n1,2.07% (inactive)

# Tested on: wild-type MEF caspase-3/7 activation, CaspaseGlo luminescence, 3 h
# Experiment: as above
# Details: not given
# Outline: as §1
row,SMILES,AC10
1,COCCn1c(=O)c([N+](=O)[O-])c(Sc2ccc(C)cc2)c2ccccc21,22 µM
2,O=c1c([N+](=O)[O-])c(Cl)c2ccccc2n1Cc1ccccc1,3.93 µM
3,Cn1c(=O)c([N+](=O)[O-])c(Cl)c2ccccc21,2.9 µM
4,Cn1c(=O)c([N+](=O)[O-])c(-n2cnc3ccccc32)c2ccccc21,26.1 µM
5,Cc1ccc(Sc2c([N+](=O)[O-])c(=O)n(Cc3ccccc3)c3ccccc23)cc1,21.7 µM
